How the values were obtained:
Steryl-sulfatase [1] = biological target: T1, Steryl-sulfatase (Homo sapiens, UniProt P08842)
T1 sequence (P08842 whole entry): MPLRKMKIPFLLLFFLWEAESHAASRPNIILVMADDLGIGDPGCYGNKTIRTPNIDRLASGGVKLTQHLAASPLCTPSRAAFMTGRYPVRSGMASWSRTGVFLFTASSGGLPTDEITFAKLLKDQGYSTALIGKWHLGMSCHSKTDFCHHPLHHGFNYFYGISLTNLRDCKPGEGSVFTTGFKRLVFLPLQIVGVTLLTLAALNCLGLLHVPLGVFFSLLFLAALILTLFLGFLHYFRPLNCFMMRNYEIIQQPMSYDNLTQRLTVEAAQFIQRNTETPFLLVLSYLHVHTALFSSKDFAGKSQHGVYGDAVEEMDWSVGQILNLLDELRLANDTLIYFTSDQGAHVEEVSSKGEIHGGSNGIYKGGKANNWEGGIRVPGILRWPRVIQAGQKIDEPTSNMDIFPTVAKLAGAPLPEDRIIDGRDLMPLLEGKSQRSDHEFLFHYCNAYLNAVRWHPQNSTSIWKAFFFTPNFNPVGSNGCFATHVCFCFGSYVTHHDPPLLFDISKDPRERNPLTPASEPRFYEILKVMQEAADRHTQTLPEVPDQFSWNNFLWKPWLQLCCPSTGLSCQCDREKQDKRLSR

Steryl-sulfatase [2] = biological target: T1, Steryl-sulfatase; test: Inhibition of steroid sulfatase in human MCF7 cells using [3H]E1S as substrate after 20 hrs by scintillation spectrometry; type: cell-based
Method in brief: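 Intact MCF-7 monolayers incubated 20 h at 37 °C with [3H]E1S (5 pmol, 7 × 10^5 dpm) in serum-free minimal essential medium, with or without inhibitor (0.1–10 range). Estrone product separated from E1S by toluene partition; [14C]estrone corrected procedural losses. 3H/14C counted by scintillation; E1S hydrolysed calculated from 3H counts and substrate specific activity; IC50 derived.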

[3] = biological target: T2, Steryl-sulfatase (Homo sapiens) (UniProt P08842); test: Inhibition of steroid sulfatase in human MCF7 cells using [3H]E1S as substrate at 10 uM after 20 hrs by scintillation spectrometry; type: cell-based
T2 sequence (whole entry): T1 sequence (P08842 whole entry)
Method in brief: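 Intact MCF-7 monolayers exposed to inhibitor with [3H]E1S (5 pmol, 60 Ci/mmol) in serum-free minimal essential medium, 20 h at 37 °C. Product estrone split from E1S by toluene partition, with [14C]estrone as recovery marker. 3H and 14C counted by scintillation. E1S hydrolysed calculated from 3H counts, corrected for volumes and 14C recovery, and from substrate specific activity.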

Rattus norvegicus [4] = test: Inhibition of steroid sulfatase in rat liver at 10 mg/kg, sc; type: functional; conditions: route subcutaneous
Rattus norvegicus [5] = test: Inhibition of steroid sulfatase in rat liver at 10 mg/kg, po; type: functional
Rattus norvegicus [6] = test: Inhibition of steroid sulfatase in rat liver at 10 mg/kg, po administered as single dose measured up to 7 days; type: functional; conditions: 168 h
Rattus norvegicus [7] = test: Inhibition of steroid sulfatase in rat liver at 10 mg/kg, sc administered as single dose measured up to 7 days; type: functional; conditions: 168 h, route subcutaneous
[8] = biological target: T2, Steryl-sulfatase (Homo sapiens); conditions: MCF7, 0.01 uM

IC50 (Steryl-sulfatase [1])	SMILES	IC50 (Steryl-sulfatase [2])	further results
> 10000 nM	C=CCc1cc2c(c(CC=C)c1OS(N)(=O)=O)CC[C@@H]1[C@@H]2CC[C@]2(C)C(=O)CC[C@@H]12		inhibition [3]: < 10%
> 10000 nM	CCCc1c(OS(N)(=O)=O)ccc2c1CC[C@@H]1[C@@H]2CC[C@]2(C)C(=O)CC[C@@H]12		inhibition [3]: < 10%
	C[C@]12CC[C@@H]3c4cc(Br)c(OS(N)(=O)=O)cc4CC[C@H]3[C@@H]1CCC2=O	0.11 nM	
0.1 nM	C[C@]12CC[C@@H]3c4cc(C(F)F)c(OS(N)(=O)=O)cc4CC[C@H]3[C@@H]1CCC2=O		
	C[C@]12CC[C@@H]3c4cc(I)c(OS(N)(=O)=O)cc4CC[C@H]3[C@@H]1CCC2=O	0.81 nM	
2500 nM	C=CCc1cc2c(cc1OS(N)(=O)=O)CC[C@@H]1[C@@H]2CC[C@]2(C)C(=O)CC[C@@H]12	37 nM	
5.2 nM	C[C@]12CC[C@@H]3c4cc(C#N)c(OS(N)(=O)=O)cc4CC[C@H]3[C@@H]1CCC2=O	1.2 nM	
> 10000 nM	CN1c2cc3c(cc2OS1(=O)=O)CC[C@@H]1[C@@H]3CC[C@]2(C)C(=O)CC[C@@H]12		
2900 nM	CCCc1cc2c(cc1OS(N)(=O)=O)CC[C@@H]1[C@@H]2CC[C@]2(C)C(=O)CC[C@@H]12	236 nM	
> 10000 nM	CCCc1cc2c(c(CCC)c1OS(N)(=O)=O)CC[C@@H]1[C@@H]2CC[C@]2(C)C(=O)CC[C@@H]12		inhibition [3]: < 10%
1200 nM	C[C@]12CC[C@@H]3c4ccc(OS(N)(=O)=O)c(Br)c4CC[C@H]3[C@@H]1CCC2=O	42 nM	
> 10000 nM	Cc1cc2c(cc1OS(N)(=O)=O)CC[C@@H]1[C@@H]2CC[C@]2(C)C(=O)CC[C@@H]12		

SMILES	IC50 (Steryl-sulfatase [1])	IC50 (Steryl-sulfatase [2])	further results
CCc1cc2c(cc1OS(N)(=O)=O)CC[C@@H]1[C@@H]2CC[C@]2(C)C(=O)CC[C@@H]12	820 nM		
C[C@]12CC[C@@H]3c4cc([N+](=O)[O-])c(OS(N)(=O)=O)cc4CC[C@H]3[C@@H]1CCC2=O	70 nM	8.3 nM	
C[C@]12CC[C@@H]3c4cc(Cl)c(OS(N)(=O)=O)cc4CC[C@H]3[C@@H]1CCC2=O	3.4 nM	0.44 nM	
C[C@]12CC[C@@H]3c4ccc5c(c4CC[C@H]3[C@@H]1CCC2=O)NS(=O)(=O)O5	> 10000 nM		
C[C@]12CC[C@@H]3c4ccc(OS(N)(=O)=O)cc4CC[C@H]3[C@@H]1CCC2=O [EMATE]	18 nM	0.83 nM	inhibition in vivo at 10 mg/kg (Rattus norvegicus [4]): 99%; inhibition in vivo at 10 mg/kg (Rattus norvegicus [5]): 99%; inhibition in vivo at 10 mg/kg (Rattus norvegicus [6]): > 95%; inhibition in vivo at 10 mg/kg (Rattus norvegicus [7]): > 95%
C[C@@]12CCC[C@H]1[C@@H]1CCc3cc(OS(N)(=O)=O)ccc3[C@H]1CC2	199 nM		inhibition [8]: 97%
C[C@]12CC[C@@H]3c4cc5c(cc4CC[C@H]3[C@@H]1CCC2=O)OS(=O)(=O)N5	> 10000 nM		
C[C@]12CC[C@@H]3c4cc(F)c(OS(N)(=O)=O)cc4CC[C@H]3[C@@H]1CCC2=O	5.6 nM	0.62 nM	
C[C@]12CC[C@@H]3c4ccc(OS(N)(=O)=O)c([N+](=O)[O-])c4CC[C@H]3[C@@H]1CCC2=O	0.8 nM	0.01 nM	

— ChEMBL document CHEMBL2010652, “Synthesis and evaluation of analogues of estrone-3-O-sulfamate as potent steroid sulfatase inhibitors” (Bioorg Med Chem, 2012)
